{"source": "ChEMBL document CHEMBL5712894", "about": "“Regulation of angiotensin II actions by enhancers and super-enhancers in vascular smooth muscle cells” (Nat Commun, 2017)", "key": {"VSMC [1]": {"test_system": "VSMC", "test": "Downregulation of Fgf2 gene expression in human VSMC cells pretreated with compound at 250 to 500 nM followed by AngII addition measured by RT-qPCR analysis", "assay_type": "functional, cell-based", "conditions": "dose 250-500 nM"}, "VSMC [2]": {"test_system": "VSMC", "test": "Downregulation of Egr2 gene expression in human VSMC cells pretreated with compound at 250 to 500 nM followed by AngII addition measured by RT-qPCR analysis", "assay_type": "functional, cell-based", "conditions": "dose 250-500 nM"}, "Mus musculus [3]": {"test_system": "Mus musculus", "test": "Antihypersensitivity in 1 ug/kg/min AngII infused C57BL/6 mouse assessed as reduction in inflammation at 50 mg/kg, ip for 4 weeks by F4/80 staining analysis", "assay_type": "functional, organism-based", "procedure,_shortened": "(§1)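 Male C57BL/6 mice with subcutaneous osmotic minipumps delivering AngII (1.0 μg kg−1 min−1, 28 days); from 2 days post-implantation, 50 mg kg−1 ip once daily (vehicle DMSO). Aortas formalin-fixed, paraffin 5 µm sections. H&E sections quantified for wall thickness; F4/80 IHC (DAB) quantified as reciprocal brown intensity excluding adventitia. Mean + SEM, one-way ANOVA with Tukey.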"}, "[4]": {"test": "Binding affinity of BRD2 (unknown origin) assessed as dissociation constant", "design": "species or system Homo sapiens"}, "Mus musculus [5]": {"test_system": "Mus musculus", "test": "Antihypersensitivity in 1 ug/kg/min AngII infused C57BL/6 mouse assessed as reduction in systolic blood pressure at 50 mg/kg, ip for 4 weeks", "assay_type": "functional, organism-based", "procedure,_shortened": "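Male C57BL/6 mice infused with AngII via subcutaneous osmotic minipump (1.0 μg kg−1 min−1, 28 days); 50 mg kg−1 ip once daily starting 2 days post-implantation, vehicle DMSO. Systolic pressure by tail cuff during week 4. n = 7–8 mice/group, mean + SEM, one-way ANOVA with Tukey.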"}, "Rattus norvegicus [6]": {"species": "Rattus norvegicus", "test": "Downregulation of Foxp1 gene expression in rat aorta pretreated with compound at 500 nM followed by AngII addition measured by ChIP assay", "assay_type": "functional, tissue-based"}, "Rattus norvegicus [7]": {"species": "Rattus norvegicus", "test": "Downregulation of ESM1 gene expression in rat aorta pretreated with compound at 500 nM followed by AngII addition measured by ChIP assay", "assay_type": "functional, tissue-based"}, "VSMC [8]": {"test_system": "VSMC", "test": "Downregulation of Flt gene expression in human VSMC cells pretreated with compound at 250 to 500 nM followed by AngII addition measured by RT-qPCR analysis", "assay_type": "functional, cell-based", "conditions": "dose 250-500 nM"}, "Rattus norvegicus [9]": {"species": "Rattus norvegicus", "test": "Downregulation of Spry2 gene expression in rat aorta pretreated with compound at 500 nM followed by AngII addition measured by ChIP assay", "assay_type": "functional, tissue-based"}, "Rattus norvegicus [10]": {"species": "Rattus norvegicus", "test": "Downregulation of fst gene expression in rat aorta pretreated with compound at 500 nM followed by AngII addition measured by ChIP assay", "assay_type": "functional, tissue-based"}, "VSMC [11]": {"test_system": "VSMC", "test": "Downregulation of Tgif1 gene expression in human VSMC cells pretreated with compound at 250 to 500 nM followed by AngII addition measured by RT-qPCR analysis", "assay_type": "functional, cell-based", "conditions": "dose 250-500 nM"}, "VSMC [12]": {"test_system": "VSMC", "test": "Downregulation of Spry2 gene expression in human VSMC cells pretreated with compound at 250 to 500 nM followed by AngII addition measured by RT-qPCR analysis", "assay_type": "functional, cell-based", "conditions": "dose 250-500 nM"}, "VSMC [13]": {"test_system": "VSMC", "test": "Downregulation of ESM1 gene expression in human VSMC cells pretreated with compound at 250 to 500 nM followed by AngII addition measured by RT-qPCR analysis", "assay_type": "functional, cell-based", "conditions": "dose 250-500 nM"}, "Mus musculus [14]": {"test_system": "Mus musculus", "test": "Antihypersensitivity in 1 ug/kg/min AngII infused C57BL/6 mouse assessed as reduction in medial hypertrophy at 50 mg/kg, ip for 4 weeks by F4/80 staining analysis", "assay_type": "functional, organism-based", "procedure,_shortened": "as §1"}, "Rattus norvegicus [15]": {"species": "Rattus norvegicus", "test": "Downregulation of Fgf2 gene expression in rat aorta pretreated with compound at 500 nM followed by AngII addition measured by ChIP assay", "assay_type": "functional, tissue-based"}, "VSMC [16]": {"test_system": "VSMC", "test": "Downregulation of Fst gene expression in human VSMC cells pretreated with compound at 250 to 500 nM followed by AngII addition measured by RT-qPCR analysis", "assay_type": "functional, cell-based", "conditions": "dose 250-500 nM"}, "VSMC [17]": {"test_system": "VSMC", "test": "Downregulation of Foxp1 gene expression in human VSMC cells pretreated with compound at 250 to 500 nM followed by AngII addition measured by RT-qPCR analysis", "assay_type": "functional, cell-based", "conditions": "dose 250-500 nM"}, "Rattus norvegicus [18]": {"species": "Rattus norvegicus", "test": "Downregulation of Tgif1 gene expression in rat aorta pretreated with compound at 500 nM followed by AngII addition measured by ChIP assay", "assay_type": "functional, tissue-based"}}, "note": "Active and inactive are the calls of the source. The calls are words filed in the database; no cut-off is given here."}
{"smiles": "Cc1sc2c(c1C)C(c1ccc(Cl)cc1)=N[C@@H](CC(=O)OC(C)(C)C)c1nnc(C)n1-2", "values": [{"measurement": "Activity", "setting": "VSMC [1]", "result": "Active"}, {"measurement": "Activity", "setting": "VSMC [2]", "result": "Active"}, {"measurement": "Activity", "setting": "Mus musculus [3]", "result": "Active"}, {"measurement": "Kd", "setting": "[4]", "result": "~128", "unit": "nM"}, {"measurement": "Activity", "setting": "Mus musculus [5]", "result": "Active"}, {"measurement": "Activity", "setting": "Rattus norvegicus [6]", "result": "Active"}, {"measurement": "Activity", "setting": "Rattus norvegicus [7]", "result": "Active"}, {"measurement": "Activity", "setting": "VSMC [8]", "result": "Active"}, {"measurement": "Activity", "setting": "Rattus norvegicus [9]", "result": "Active"}, {"measurement": "Activity", "setting": "Rattus norvegicus [10]", "result": "Active"}, {"measurement": "Activity", "setting": "VSMC [11]", "result": "Active"}, {"measurement": "Activity", "setting": "VSMC [12]", "result": "Active"}, {"measurement": "Activity", "setting": "VSMC [13]", "result": "Active"}, {"measurement": "Activity", "setting": "Mus musculus [14]", "result": "Active"}, {"measurement": "Activity", "setting": "Rattus norvegicus [15]", "result": "Active"}, {"measurement": "Activity", "setting": "VSMC [16]", "result": "Active"}, {"measurement": "Activity", "setting": "VSMC [17]", "result": "Active"}, {"measurement": "Activity", "setting": "Rattus norvegicus [18]", "result": "Active"}]}
